Data from PMC9037209 (Journal of Enzyme Inhibition and Medicinal Chemistry, 2022).
Values after ≈ are worked out from the molar mass of the structure shown. Values joined by “and” are separate entries in the source; they are usually repeats but may differ in a detail not shown here. Equal values may be shown once. “Also recorded” adds a separate entry of the source. Read-outs that look alike come from different tables or passages of the source. Marks after values point to notes of the source that are not given here.

Assays:
[1] = Solubility: concentration of dissolved inhibitor in filtered supernatants; format: physicochemical; settings: for solubility: water, kinetic from dmso stock; for maximal tested concentration of the fully dissolved compound: in the cell culture experiment, filtered supernatant
Procedure, shortened: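 DMSO stocks (10 mM) diluted with water to the planned concentrations. Precipitate removed with sterile 0.22 µm syringe filters. Dissolved concentration in the filtrate measured by UV absorbance: ε261 10,900 M−1 cm−1 for the 6-benzyloxy analogue, ε299 18,000 M−1 cm−1 for 6-benzylthio analogues.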

[2] = tested on: H. pylori strain 26695; experiment: Minimal inhibitory concentration; format: cell-based, Helicobacter pylori
Procedure, shortened: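 Strain ATCC 26695 revived from glycerol stock on BHI agar with 10% FBS and 1% selective supplement. Twofold compound dilutions (DMSO or water stocks) mixed 1:1 with inoculated double-strength BHI (20% FBS, 2% supplement; ~0.05 OD600, 4×10^4 CFU/mL final). Shaken at 120 rpm, 37 °C, microaerophilic; OD600 read at 0, 4, 8 and 24 h. Viability checked with Christensen's urea broth (4 h, aerobic, 37 °C). MIC taken at ≥90% inhibition; triplicates, kanamycin and DMSO controls.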

[3] = target: PNP from Helicobacter pylori strain 26695 (HpPNP) (Helicobacter pylori, UniProt P56463); experiment: Inhibition of H. pylori PNP, direct spectrophotometric phosphorolysis assay; format: biochemical; settings: m7Guo variable substrate, 50 mM phosphate; for inhibition model describing the data: model chosen by F test / AIC; for alpha = Kiu/Kic: mixed inhibition model, 25 °C, pH 7.0
PNP from Helicobacter pylori strain 26695 (HpPNP), sequence (P56463 whole entry): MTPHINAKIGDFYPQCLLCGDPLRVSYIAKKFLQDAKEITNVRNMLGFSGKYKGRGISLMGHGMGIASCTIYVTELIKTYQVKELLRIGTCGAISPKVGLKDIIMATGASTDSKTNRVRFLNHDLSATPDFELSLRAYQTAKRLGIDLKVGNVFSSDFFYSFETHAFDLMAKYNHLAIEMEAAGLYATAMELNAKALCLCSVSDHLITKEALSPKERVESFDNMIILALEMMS

[4] = target: H. pylori PNP; settings: read-out: inhibition constant; competitive vs. nucleoside substrate; cited from earlier work
[5] = tested on: H. pylori strain 26695; settings: cited from earlier work
[6] = tested on: H. pylori 26695 strain; experiment: Checkerboard assay of 6BnS-2Cl-Pu with metronidazole; format: cell-based, Helicobacter pylori; settings: single agent, concentration giving about 90% inhibition or more
Procedure, shortened: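 Sub-MIC checkerboard against strain 26695 with metronidazole (range chosen from the EUCAST MIC). Test-compound gradient 3.0–10.0. Single agents added at 2× and combinations at 4× each, with inoculated double-strength BHI (~0.05 OD600, 4×10^4 CFU/mL final). Shaken at 120 rpm, 37 °C, microaerophilic. […] FICI = MICA/MICa + MICB/MICb.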

[7] = Helicobacter pylori, 26695, 24 h

Row | SMILES | solubility [1] | MIC [2, 7] | inhibition model describing the data [3] | alpha = Kiu/Kic [3] | also measured
1 | Clc1nc(Cl)c2[nH]cnc2n1 [2,6-diCl-Pu, 2,6-dichloropurine] | 236 µg/mL and 1250 µM | 2500 µM (≈ 473 µg/mL) | non-competitive | 1.17 ± 0.44 | solubility in water ([1]; 10 mM stock in milli-Q water and 2-fold dilutions, no precipitate): good solubility in water; also recorded: well soluble in water; MIC ([2]; Helicobacter pylori, 26695): 2500 µM (≈ 473 µg/mL)
2 | Clc1nc(OCc2ccccc2)c2[nH]cnc2n1 [6BnO-2Cl-Pu, 6-benzyloxy-2-chloropurine] | 25 µg/mL and 95 µM |  | mixed inhibition model | 0.25 ± 0.12 | maximal tested concentration of the fully dissolved compound [1]: 0.095 mM
3 | Nc1ncnc2c([C@@H]3O[C@H](CO)[C@@H](O)[C@H]3O)[nH]nc12 [Formycin A] |  |  |  |  | Ki [4]: 14 ± 1.7 µM
4 | NC[C@H]1O[C@H](O[C@H]2[C@H](O)[C@@H](O[C@H]3O[C@H](CO)[C@@H](O)[C@H](N)[C@H]3O)[C@H](N)C[C@@H]2N)[C@H](O)[C@@H](O)[C@@H]1O [kanamycin, Kanamycin] |  |  |  |  | % of H. pylori cell culture inhibition ([2]; 25 µg/mL (52 µM), positive control, not the maximal solubility): 92–96%; MIC [5]: 0.5–64^f µg mL^−1; MIC ([5]; converted from literature value): 1.1 to 132 µM
5 | Cc1ncc([N+](=O)[O-])n1CCO [metronidazole] |  |  |  |  | MIC taken for FICI calculation [6]: 2 µg/mL; MIC ([5]; EUCAST): 8^f µg mL^−1; MIC ([5]; converted from EUCAST value): 47 µM (≈ 8.04 µg/mL)

Second part, led by results:

Row | solubility [1] | MIC [2, 7] | inhibition model describing the data [3] | alpha = Kiu/Kic [3] | SMILES | also measured
6 | 11.1 µg/mL and 40 µM | 69 µg/mL and 250 µM | probably a mixed type | 0.16 ± 0.15 | Clc1nc(SCc2ccccc2)c2[nH]cnc2n1 [6BnS-2Cl-Pu, 6-benzylthio-2-chloropurine] | maximal tested concentration of the fully dissolved compound [1]: 0.040 mM; H. pylori 26695 cell culture growth inhibition ([2]; solution prepared as 0.25 mM but partially precipitated): full inhibition; also recorded: Complete growth inhibition
7 | 21 µg/mL and 85 µM | 48 µg/mL and 200 µM | non-competitive | 1.07 ± 0.27 | c1ccc(CSc2ncnc3nc[nH]c23)cc1 [6BnS-Pu, 6-benzylthiopurine] | H. pylori 26695 strain growth inhibition ([2]; prepared as 200 µM but partially precipitated): completely inhibited
